Source: publication PMC6279569 (Clinical cancer research : an official journal of the …, 2018)

Key:
human TRβ = target: T1, human TRβ (Homo sapiens, UniProt P10828); experiment: Human thyroid hormone receptor beta; type: cell-based; conditions: various concentrations, 24 h
T1 sequence (P10828 1-461): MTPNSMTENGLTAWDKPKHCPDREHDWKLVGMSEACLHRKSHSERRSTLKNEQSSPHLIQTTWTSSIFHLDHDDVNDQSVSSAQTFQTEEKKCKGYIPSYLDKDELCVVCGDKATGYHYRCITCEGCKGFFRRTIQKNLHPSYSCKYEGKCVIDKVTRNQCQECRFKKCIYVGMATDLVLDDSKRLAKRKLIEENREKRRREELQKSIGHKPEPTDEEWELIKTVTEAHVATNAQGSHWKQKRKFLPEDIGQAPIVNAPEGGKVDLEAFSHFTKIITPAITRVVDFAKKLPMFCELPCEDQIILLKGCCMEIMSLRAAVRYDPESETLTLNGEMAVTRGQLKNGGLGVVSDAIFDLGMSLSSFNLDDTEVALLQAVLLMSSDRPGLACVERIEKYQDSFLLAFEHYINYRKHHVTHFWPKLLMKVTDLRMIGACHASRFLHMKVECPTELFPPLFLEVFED
In short: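 Commercial reporter cells constitutively expressing human TRβ, with luciferase driven by a TRβ-responsive promoter. Treated for 24 h with various concentrations of T3 (reference agonist) or test compound. TRβ activity read as luciferase relative luminescence units on a plate reader.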

SK-N-DZ and H524 cells = experiment: Cell cycle analysis by PI flow cytometry, cancer cells; type: cell-based, human
[1] = system: γH2A.X, caspase-3 and caspase-9 in cancer cells; experiment: Western blot, cancer cells; type: cell-based, human
In short: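 Conditions: SK-N-DZ cells with 3 µM AOH39 for 0, 6 or 24 h; cancer cells with 500 nM AOH1160 for the indicated times. Cells were lysed in Laemmli buffer, sonicated, run on 4–12% SDS-PAGE and blotted to nitrocellulose. After 5% milk block, blots were probed for γH2A.X, total H2A.X, cleaved and full-length caspase-3, and cleaved caspase-9. Detection used peroxidase secondaries and ECL.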

[2] = system: HR-mediated DSB repair in DR-GFP cells; experiment: Double stranded DNA break repair assay, DR-GFP; type: cell-based
In short: (§1)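 U2OS-derived reporter lines carry stable GFP reporters: DR-GFP for HR and EJ5-GFP for end joining. Cells were grown in DMEM/10% FBS, seeded at 2.5×10⁴ cells/cm² and attached overnight. They were lipofected with an I-SceI expression plasmid; after 3 h, medium was replaced with fresh medium containing test compound at various concentrations (DMSO control). GFP-positive fraction was measured by flow cytometry 3 d post-transfection, relative to control.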

[3] = system: EJ-mediated DSB repair in EJ5-GFP cells; experiment: Double stranded DNA break repair assay, EJ5-GFP; type: cell-based; conditions: 4 µM AOH39
In short: as §1

[4] = system: non-malignant cells (PBMC, 7SM0032, MCF10A, mammary epithelial cells, small airway epithelial cells); experiment: Cell growth, CellTitor-Glo assay, non-malignant cells; type: cell-based; conditions: human PBMCs, 7SM0032 cells
glioblastoma stem cells = experiment: Cell growth of glioblastoma stem cells; type: cell-based, human; conditions: 1 µM, 72 hours; PBT003, PBT707, PBT017
In short: (§2)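 Cells derived from WHO grade IV glioblastoma or primary brain tissue, grown as neurospheres in DMEM/F12 with 20 ng/ml EGF, 20 ng/ml FGF, 5 µg/ml heparin, B27 and 2 mM L-glutamine. Seeded at 5 × 10³/ml or 3 × 10⁴/ml. Given DMSO or 1 µM compound for 72 h. Growth read by CellTiter-Glo luminescence relative to DMSO control, ± S.D.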

normal neural stem cells = experiment: Cell growth of normal neural stem cells; type: cell-based; conditions: 1 µM, 72 hours; NSC005-007
In short: as §2

Recombinant human PCNA = Recombinant human PCNA (Homo sapiens, UniProt P12004); experiment: Saturation Transfer Difference; type: binding; conditions: T3 50 µM, AOH1160 expected 16 µM, 1 µM PCNA
In short: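 Recombinant human PCNA (1 µM) in 15 mM D₂O phosphate buffer, pH 7.2, with 10 µM deuterated DTT and 2% D₆-DMSO. T3 (50 µM) was run with and without test compound; 4 µM DSS served as internal reference for ligand concentration. Spectra were taken at 25 °C, 700 MHz, cryoprobe. Saturation was at 0.9 ppm and reference at −30 ppm, acquired interleaved. STD = (I_Ref − I_STD)/I_Ref.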

[5] = system: SK-N-BE(2)c, H82 and H526 cells; experiment: DNA combing analysis of replication fork extension; type: cell-based, human; conditions: 0.2 µM, 20 minutes, vs untreated control
In short: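 Synchronized S-phase cells (DMEM, 10% FBS) pulsed with CldU for 10 min, washed, then IdU for 20 min with or without 0.2 µM compound. Cells lysed on slides and DNA fibres spread. Fibres immunostained for CldU (green) and IdU (red). Segment lengths from more than 30 fibres averaged ± SD. IdU lengths compared with the untreated control by Student's t-test.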

7SM0032 and SAEC cells = experiment: Cell cycle analysis by PI flow cytometry, non-malignant cells; type: cell-based, human; conditions: 500 nM AOH1160
In short: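 7SM0032 cells (hEPM-1 medium) and SAEC (SAGM medium), 37°C, 5% CO2. Seeded at 1×10⁵/ml and attached overnight. Exposed to 500 nM test compound for the indicated time (methods: 6 or 24 h). Fixed in 60% ethanol, stained with propidium iodide, and analysed by flow cytometry. Cell-cycle populations, including sub-G1, were modelled from PI intensity.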

γH2A.X in 7SM0032 cells = experiment: Western blot, non-malignant cells; type: cell-based, human; conditions: 500 nM AOH1160
In short: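 7SM0032 cells treated with 500 nM compound for the indicated times, then lysed directly in Laemmli buffer on the plate. Immunoblot membranes blocked in 5% nonfat milk and probed with anti-γH2A.X. Detection with peroxidase-conjugated secondary antibody and ECL.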

SK-N-DZ cells = experiment: TUNEL assay, cancer cells; type: cell-based, human; conditions: 500 nM AOH1160, 24 h
In short: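 Cells were seeded at 1×10⁵/ml on chamber slides. Once attached, they were treated 24 h with 500 nM test compound, then fixed. Apoptosis was detected by TUNEL with a TMR red in situ cell death kit; red TMR fluorescence marks free DNA ends.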

7SM0032 cells = experiment: TUNEL assay, non-malignant cells; type: cell-based; conditions: 500 nM AOH1160, 24 h
In short: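 7SM0032 cells (hEPM-1 medium, 37°C, 5% CO2) seeded at 1×10⁵/ml on chamber slides. Once attached, treated with 500 nM compound for 24 h. Fixed and labelled by TUNEL using a TMR-red in situ cell death kit. Red fluorescence at free DNA ends scored as apoptotic cells.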

SK-N-DZ NB cells = experiment: Clonogenic assay with cisplatin, SK-N-DZ; type: cell-based, human; conditions: 500 nM AOH1160, 18 h
In short: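 300 SK-N-DZ cells per 60-mm dish, attached overnight, then treated 18 h with or without various cisplatin concentrations, with or without 500 nM test compound. After two washes, cells were grown 3 weeks in fresh medium changed every 3 d. Colonies were stained with 0.5% crystal violet and counted. Combination index used the Bliss independence model: CI = (E_A+E_B−E_A*E_B)/E_AB.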

carboxyl esterase, ES-1 = target: T2, carboxyl esterase, ES-1 (Mus musculus, UniProt P23953); experiment: Stability in plasma, rodent; type: in vitro ADME
T2 sequence (P23953 19-554): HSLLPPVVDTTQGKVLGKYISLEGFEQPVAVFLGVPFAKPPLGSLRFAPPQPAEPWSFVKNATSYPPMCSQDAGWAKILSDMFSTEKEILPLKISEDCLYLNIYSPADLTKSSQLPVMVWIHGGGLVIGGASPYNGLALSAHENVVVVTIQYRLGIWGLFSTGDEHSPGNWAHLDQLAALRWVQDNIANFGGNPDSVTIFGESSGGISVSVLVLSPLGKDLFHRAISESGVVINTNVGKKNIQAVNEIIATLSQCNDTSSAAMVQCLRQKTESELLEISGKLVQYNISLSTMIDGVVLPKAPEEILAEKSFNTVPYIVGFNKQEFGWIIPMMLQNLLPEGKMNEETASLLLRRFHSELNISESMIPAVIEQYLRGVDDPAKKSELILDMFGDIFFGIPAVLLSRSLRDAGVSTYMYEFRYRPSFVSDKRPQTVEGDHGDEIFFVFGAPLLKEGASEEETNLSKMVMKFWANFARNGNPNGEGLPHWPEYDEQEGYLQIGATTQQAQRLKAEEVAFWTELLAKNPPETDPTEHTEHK
In short: (§3)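 Test compound was incubated in plasma at 37 °C, with aliquots removed at various times. Remaining parent was quantified by LC-MS/MS (UPLC gradient, positive-ion electrospray) and expressed as percent of input concentration.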

[6] = Stability in plasma, canine; type: in vitro ADME; conditions: 37°C
In short: as §3

[7] = Stability in plasma, monkey; type: in vitro ADME; conditions: 37°C
In short: as §3

[8] = Stability in plasma, human; type: in vitro ADME; conditions: 37°C
In short: as §3

[9] = Stability in plasma, Es1e/SCID mice; type: in vitro ADME; conditions: Es1^e/SCID mouse plasma, 37°C
In short: as §3

Pharmacokinetic = type: in vivo, ES1^e/SCID mice
In short: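 Test compound was dissolved at 60 °C under nitrogen in vehicle (Kolliphor HS 15, Poloxamer 407, BHA, BHT, propyl gallate). It was diluted to 4 mg/mL in 1:1 water:vehicle just before dosing and given orally at 40 mg/kg to male and female ES1^e/SCID mice. Plasma was taken by cardiac puncture at 0–24 h (3 male + 3 female per time point). Levels were measured by LC-MS/MS (positive ESI, MRM); PK parameters were derived by non-compartmental analysis.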

[10] = mouse, in vivo
[11] = system: xenograft tumors of SK-N-BE(2)c, SK-N-AS, MDA-MB-468 and H82; experiment: In vivo xenograft tumor model; conditions: 40 mg/kg once daily by oral gavage

Recombinant human PCNA, sequence (P12004 whole entry): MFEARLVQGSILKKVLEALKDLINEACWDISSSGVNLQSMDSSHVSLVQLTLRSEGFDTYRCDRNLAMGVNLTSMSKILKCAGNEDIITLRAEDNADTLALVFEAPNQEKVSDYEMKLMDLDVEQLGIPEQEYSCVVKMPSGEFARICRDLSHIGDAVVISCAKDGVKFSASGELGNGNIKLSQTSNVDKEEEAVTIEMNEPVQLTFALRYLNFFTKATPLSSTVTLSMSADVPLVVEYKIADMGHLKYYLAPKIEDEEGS

O=C(CNC(=O)c1cccc2ccccc12)Nc1ccccc1Cc1ccccc1 [AOH39]
thyroid hormone activity in TR reporter assay (human TRβ): neither AOH1160 nor AOH39 showed any thyroid hormone activity
cell cycle effect (SK-N-DZ and H524 cells; SK-N-DZ, 3 µM AOH39, 6 or 24 h): caused cell cycle arrest of cancer cells at the S and, to a larger degree, G2/M phases
apoptosis (sub-G1 population) (SK-N-DZ and H524 cells; SK-N-DZ, 3 µM AOH39, 24 h): cancer cells start to die through apoptosis
intracellular γH2A.X levels ([1]; SK-N-DZ, 3 µM AOH39): enhanced intracellular γH2A.X levels
HR-mediated DNA repair ([2]; 4 µM AOH39): inhibited HR-mediated DNA repair
EJ-mediated DNA repair [3]: without exerting any statistically significant effect on EJ

O=C(CNC(=O)c1cccc2ccccc12)Nc1ccccc1Oc1ccccc1 [AOH1160]
concentration up to which not significantly toxic [4]: at least 5 µM
growth of glioblastoma stem cells (glioblastoma stem cells): inhibited the growth of glioblastoma stem cells
growth of normal neural stem cells (normal neural stem cells): without significantly affecting the growth of normal neural stem cells
thyroid hormone activity in TR reporter assay (human TRβ): neither AOH1160 nor AOH39 showed any thyroid hormone activity
effect on STD values of T3 (Recombinant human PCNA): caused reduction of STD values of T3
length of IdU-incorporated DNA strands (replication fork extension) [5]: significantly shorter IdU-incorporated DNA strands
apoptosis (sub-G1 population) (SK-N-DZ and H524 cells; 500 nM AOH1160): promotes apoptosis
cell cycle effect (SK-N-DZ and H524 cells; neuroblastoma and small cell lung cancer cells, 500 nM AOH1160): causes cell cycle arrest
cell cycle profiles of non-malignant cells (7SM0032 and SAEC cells): doesn’t significantly change the cell cycle profiles
caspase activation ([1]; cancer cells, 500 nM AOH1160): activation of caspase-3 and caspase-9
γH2A.X levels ([1]; cancer cells, 500 nM AOH1160): increases γH2A.X levels
intracellular γH2A.X level in non-malignant cells (γH2A.X in 7SM0032 cells): Nor does it increase intracellular γH2A.X level
HR-mediated DNA repair ([2]; various concentrations of AOH1160): blocks DNA repair in DR-GFP
apoptosis by TUNEL (SK-N-DZ cells): increase in apoptosis
apoptosis by TUNEL in non-malignant cells (7SM0032 cells): Nor does it increase intracellular γH2A.X level (Fig 4b) or induce apoptosis
sensitivity to cisplatin, colony formation (SK-N-DZ NB cells): more sensitive to cisplatin treatment in the presence of AOH1160
sensitivity to cleavage by ES-1 (carboxyl esterase, ES-1; amide hydrolysis): sensitive to cleavage by the carboxyl esterase, ES-1
stability in plasma (carboxyl esterase, ES-1; rodent plasma, 37°C): not stable
stability in plasma [6]: stable
stability in plasma [7]: stable
stability in plasma [8]: stable
stability in plasma [9]: stable
half-life in vivo (Pharmacokinetic; PO, 40 mg/kg): about 3.5 h
oral availability (Pharmacokinetic; PO, 40 mg/kg): available to the animal through the oral dosing route
peak concentration (CMAX) (Pharmacokinetic; PO, 40 mg/kg): well above the calculated IC50 of most cancer cell lines
metabolites in animal plasma (Pharmacokinetic; mouse, in vivo): Metabolites derived from AOH1160 hydroxylation were observed
toxicity in repeated dose study [10]: No significant toxicity was observed
maximum concentration achievable under STD NMR condition (15 mM D2O phosphate buffer, 2% D6-DMSO, determined by 1D NMR spectra): approximately 14.5 µM
permeability (not told): high permeability
tumor burden ([11]; vs vehicle): significantly reduced tumor burden
death or weight loss ([11]; data not shown): did not cause any death or significant weight loss
